The values below come from PMC8341375 (RSC Chemical Biology, 2021).

One data set relates to recombinant CYP19. As to the kind of experiment: Soret shifts by absorption spectroscopy. Type of data set: binding. Particulars: titration of up to 100 μM, 2 μM ASD. In a few lines: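 Purified recombinant CYP19 (from codon-optimized CYP19A1 cDNA in pCW) at 2–3 μM in 100 mM potassium phosphate, pH 7.4. Test compound titrated (6–36 μM, then 100 μM) with ACN kept ≤3%, with or without 2 μM androstenedione. UV-Vis absorption scans after 10 min at 25 °C. Adducts were dithionite-reduced and exposed to CO in some runs.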

Data set [1] has as its target T1, aromatase (CYP19) (Homo sapiens, UniProt P11511).
T1 sequence (P11511 1-503): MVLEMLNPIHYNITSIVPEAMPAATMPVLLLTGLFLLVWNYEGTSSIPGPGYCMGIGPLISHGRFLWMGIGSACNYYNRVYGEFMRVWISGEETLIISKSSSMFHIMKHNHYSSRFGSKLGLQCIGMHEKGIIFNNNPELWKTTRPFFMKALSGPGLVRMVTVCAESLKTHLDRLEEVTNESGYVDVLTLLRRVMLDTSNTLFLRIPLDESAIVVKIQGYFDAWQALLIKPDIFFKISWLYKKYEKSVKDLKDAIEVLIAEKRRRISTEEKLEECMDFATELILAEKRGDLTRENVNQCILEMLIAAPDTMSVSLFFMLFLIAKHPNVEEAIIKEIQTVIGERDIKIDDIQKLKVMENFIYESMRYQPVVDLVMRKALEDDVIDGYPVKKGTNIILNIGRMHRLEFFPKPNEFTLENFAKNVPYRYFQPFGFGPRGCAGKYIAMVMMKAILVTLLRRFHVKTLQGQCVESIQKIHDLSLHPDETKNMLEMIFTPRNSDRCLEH
The settings on record: noncompetitive AI; cited from earlier work.

Data set [2] addresses T1, aromatase (CYP19). Nature of the data set: CYP19/MFC aromatase inhibition assay. The settings on record: for Fractional activity at saturation / Hill slope: dose-response fit, 7.5 nM P450, 25 μM MFC; for Hill slope: AR19 fixed to 1. The format is biochemical.
The next data set addresses T2, CYP19 (Homo sapiens, UniProt P11511).
T2 sequence (P11511 1-503): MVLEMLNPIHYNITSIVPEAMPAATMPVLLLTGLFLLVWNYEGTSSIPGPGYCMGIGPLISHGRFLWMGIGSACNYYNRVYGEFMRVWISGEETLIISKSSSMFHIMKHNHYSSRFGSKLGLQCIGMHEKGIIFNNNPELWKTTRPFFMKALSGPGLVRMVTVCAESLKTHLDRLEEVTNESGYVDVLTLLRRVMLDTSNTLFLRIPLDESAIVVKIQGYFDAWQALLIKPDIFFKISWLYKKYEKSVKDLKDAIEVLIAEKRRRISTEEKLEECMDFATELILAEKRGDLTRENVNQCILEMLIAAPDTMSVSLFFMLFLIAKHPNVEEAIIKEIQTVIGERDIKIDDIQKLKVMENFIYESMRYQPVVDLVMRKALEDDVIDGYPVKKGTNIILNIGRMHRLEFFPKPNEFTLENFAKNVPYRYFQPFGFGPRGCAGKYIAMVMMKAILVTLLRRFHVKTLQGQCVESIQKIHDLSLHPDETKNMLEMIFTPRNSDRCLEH
As to the kind of experiment: AR11 and AR13 steady-state kinetics assay. Type of data set: biochemical. Particulars: nonlinear regression, no inhibitor.

Substrate in data set [3]: COc1ccc2c(C(F)(F)F)cc(=O)oc2c1
As to the kind of experiment: AR11 and AR13 steady-state kinetics assay. Type of data set: biochemical. Particulars: other: nonlinear regression, no inhibitor; pH 7.4; 37.0 °C.

By Ki is commonly meant a measure of affinity in units of concentration, obtained from inhibition or displacement. As a reminder, the IC50 is the concentration at which inhibition is half-maximal. A lower IC50 goes with greater potency. One may read the Hill slope as the slope factor of the fitted curve. In the case of `CC/C(=C(\c1ccc(O)cc1)c1ccc(OCCNC)cc1)c1ccccc1` [Endoxifen, endoxifen], in the data set with recombinant CYP19, the “Soret peak shift from 395 nm in the CYP19 ASD-bound state” value was “did not induce a Soret peak shift”. Moreover, the Ki at aromatase (CYP19) [1] was 4 µM. This molecule also showed an IC50 at aromatase (CYP19) [2] (IC50, 7.5 nM P450, 25 μM MFC, 4-parameter logistic model (AR19: 3-parameter, Hill 1), ± SEM) of 30.9 ± 3.1 µM. In addition, on aromatase (CYP19) [2], the “Fractional activity at saturation” value stood at 0.02 ± 0.02 and the Hill slope is reported as 2.27 ± 0.41. At aromatase (CYP19) [2] (listed as endoxifen), the Hill slope came out at 2.
For `CC(=O)N1CCN(c2ccc(OCC3COC(Cn4ccnc4)(c4ccc(Cl)cc4Cl)O3)cc2)CC1` (stereo not shown) [Ketoconazole, ketoconazole], on aromatase (CYP19) [2], the “Fractional activity at saturation” value was determined as 0.03 ± 0.01 and the Hill slope was found to be 1.12 ± 0.07.
As for `COc1ccc2c(C(F)(F)F)cc(=O)oc2c1` [MFC, 7-methoxy-4-(trifluoromethyl)coumarin], the “substrate Vmax” value on CYP19 was 0.731 pmol HFC min^−1 pmol^−1 P450.

B1: CYP19 (Homo sapiens) (protein)
chain: MVLEMLNPIHYNITSIVPEAMPAATMPVLLLTGLFLLVWNYEGTSSIPGPGYCMGIGPLISHGRFLWMGIGSACNYYNRVYGEFMRVWISGEETLIISKSSSMFHIMKHNHYSSRFGSKLGLQCIGMHEKGIIFNNNPELWKTTRPFFMKALSGPGLVRMVTVCAESLKTHLDRLEEVTNESGYVDVLTLLRRVMLDTSNTLFLRIPLDESAIVVKIQGYFDAWQALLIKPDIFFKISWLYKKYEKSVKDLKDAIEVLIAEKRRRISTEEKLEECMDFATELILAEKRGDLTRENVNQCILEMLIAAPDTMSVSLFFMLFLIAKHPNVEEAIIKEIQTVIGERDIKIDDIQKLKVMENFIYESMRYQPVVDLVMRKALEDDVIDGYPVKKGTNIILNIGRMHRLEFFPKPNEFTLENFAKNVPYRYFQPFGFGPRGCAGKYIAMVMMKAILVTLLRRFHVKTLQGQCVESIQKIHDLSLHPDETKNMLEMIFTPRNSDRCLEH
Broadly, the Km is the concentration of substrate that gives half-maximal velocity. In the case of B1, the Km in data set [3] was determined as 28.48 µM.
